Data reported in paper PMC4775309 (Biochemistry, 2016).

Experiments:
Assay in all cases: Fluorescence quenching binding assay, NADPH-free apoenzyme
wild-type EryKR3^0 = molecular target: T1, wild-type EryKR3^0 (Saccharopolyspora erythraea, UniProt Q03132)
T1 sequence (Q03132 1132-1297 limits assumed): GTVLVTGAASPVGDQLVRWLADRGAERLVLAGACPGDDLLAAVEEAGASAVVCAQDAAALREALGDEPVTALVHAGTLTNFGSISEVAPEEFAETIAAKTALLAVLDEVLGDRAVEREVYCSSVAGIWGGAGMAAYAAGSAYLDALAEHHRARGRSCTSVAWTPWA
Method in brief: (§1)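 Cofactor removed by dialysis, 36 h, against 50 mM potassium phosphate pH 7.5 with 1 M KBr, 5 mM EDTA and 10% glycerol, then 36 h into 50 mM sodium phosphate pH 7.5 with 10% glycerol. Apoenzyme (1 μM) titrated with (±)-2-methyl-3-ketopentanoyl-SNAC (0–50 mM final), 20 min at room temperature. Fluorescence read at pH 7.2 and 30 °C (ex 280, em 338 nm). Quenching (Fapo−Fobs) fitted to a one-site saturation model for Kd.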

wild-type EryKR1 = wild-type EryKR1 (Saccharopolyspora erythraea, UniProt Q03131)
Sequence of wild-type EryKR1 (Q03131 1613-1790 limits assumed): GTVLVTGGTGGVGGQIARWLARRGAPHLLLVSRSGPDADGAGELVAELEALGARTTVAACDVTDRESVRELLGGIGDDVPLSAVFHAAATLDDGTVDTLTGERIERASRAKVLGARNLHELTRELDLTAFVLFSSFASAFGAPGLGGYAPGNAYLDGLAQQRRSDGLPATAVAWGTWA
Method in brief: as §1

wild-type PicKR3^0 = molecular target: T2, wild-type PicKR3^0 (Streptomyces venezuelae, UniProt Q9ZGI4)
T2 sequence (Q9ZGI4 1150-1343 limits assumed): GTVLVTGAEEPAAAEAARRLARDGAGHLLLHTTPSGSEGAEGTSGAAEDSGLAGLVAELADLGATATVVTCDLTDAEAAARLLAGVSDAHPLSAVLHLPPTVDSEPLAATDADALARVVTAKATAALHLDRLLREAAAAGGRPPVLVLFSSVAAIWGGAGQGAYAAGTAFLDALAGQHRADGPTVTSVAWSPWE
Method in brief: as §1

Kd (wild-type EryKR3^0): 8 ± 0.4 mM
Kd (wild-type EryKR1): 7.7 ± 0.4 mM
Kd (wild-type PicKR3^0): 5 ± 0.3 mM
Compound: CCC(=O)C(C)C(=O)SCCNC(C)=O (racemic) [compound 1, (±)-2-methyl-3-ketopentanoyl-N-acetycysteamine (SNAC) thioester]
